Measured values as given in ChEMBL document CHEMBL1136847, “Syntheses and potential anti-prostate cancer activities of ionone-based chalcones” (Bioorg Med Chem Lett, 2009).

What was measured:
Assay type in all cases: functional, cell-based
PC-3 = test: Cytotoxicity against androgen-independent human PC3 cells after 72 hrs by MTT assay; details: PC-3, 72 h
How it was run: (§1)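 Cells seeded at 6000–7000 per well in RPMI 1640 with 10% FBS, penicillin and streptomycin, left overnight, then exposed to a range of concentrations from DMSO stock (final DMSO 0.5%) for 72 h. MTT added for a further 2 h and formazan from viable cells read. IC50 taken from survival curves, 50% inhibition relative to 0.5% DMSO control; top concentration 150 µM.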

LNCaP = test: Cytotoxicity against androgen-dependent human LNCAP cells with T877A AR mutant after 72 hrs by MTT assay; how it was run: as §1
[1] = test system: T1, Androgen receptor (Homo sapiens), P10275 [H875Y]; test: Antagonist activity at androgen receptor H874Y mutant in human PC3 cells transiently transfected with pCMV-MMTV-Luc assessed as suppression of DHT-induced receptor transactivation; details: PC-3
T1 sequence (whole entry): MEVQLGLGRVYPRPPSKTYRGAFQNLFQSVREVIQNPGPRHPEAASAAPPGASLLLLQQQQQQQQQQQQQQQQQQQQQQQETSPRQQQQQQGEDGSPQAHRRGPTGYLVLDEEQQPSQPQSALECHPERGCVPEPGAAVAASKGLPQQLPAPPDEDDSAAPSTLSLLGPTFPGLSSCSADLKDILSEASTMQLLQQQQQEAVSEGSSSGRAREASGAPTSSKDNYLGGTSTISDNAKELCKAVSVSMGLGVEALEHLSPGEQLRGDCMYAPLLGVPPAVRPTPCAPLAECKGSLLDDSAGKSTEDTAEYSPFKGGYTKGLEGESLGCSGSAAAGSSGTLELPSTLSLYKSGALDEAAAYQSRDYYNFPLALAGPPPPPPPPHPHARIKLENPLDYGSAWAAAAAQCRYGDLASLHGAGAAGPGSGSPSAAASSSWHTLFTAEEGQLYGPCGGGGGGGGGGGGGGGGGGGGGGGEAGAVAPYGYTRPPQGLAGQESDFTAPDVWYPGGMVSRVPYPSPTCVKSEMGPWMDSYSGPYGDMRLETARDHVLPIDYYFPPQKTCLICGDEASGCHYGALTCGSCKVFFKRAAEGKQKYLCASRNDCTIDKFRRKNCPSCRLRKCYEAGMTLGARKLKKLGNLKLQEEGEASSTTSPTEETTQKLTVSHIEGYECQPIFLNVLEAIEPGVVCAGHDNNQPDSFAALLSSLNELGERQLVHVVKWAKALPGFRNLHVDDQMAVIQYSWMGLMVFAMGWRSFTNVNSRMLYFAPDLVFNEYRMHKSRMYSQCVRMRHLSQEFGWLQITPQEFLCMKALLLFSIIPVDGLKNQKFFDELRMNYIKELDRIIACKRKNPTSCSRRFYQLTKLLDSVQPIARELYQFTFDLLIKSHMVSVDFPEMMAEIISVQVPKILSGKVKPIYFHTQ
How it was run: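 PC-3 cells seeded 24 h before co-transfection with MMTV-luciferase reporter (100 ng), the wild-type, T877A, W741C or H874Y AR plasmid (10 ng) and Renilla null luciferase (10 ng) using Lipofectamine 2000. Medium switched after 5 h to phenol red-free RPMI 1640 with 10% charcoal-stripped FBS. After 16 h, 0.1 nM DHT ± compound (0.1, 1.0 µM) for 24 h. Dual-luciferase read-out, Renilla-standardized, normalized to DHT alone (100%).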

## CC1=C(/C=C/C(=O)/C=C/c2cccc(C(F)(F)F)c2)C(C)(C)CCC1O (stereo not drawn)
PC-3
  IC50: 3500 nM
LNCaP
  IC50: 740 nM
[1]
  Activity: Dose-dependent effect
